ChEMBL document CHEMBL2016483, “Discovery of novel and potent heterocyclic carboxylic acid derivatives as protein tyrosine phosphatase 1B inhibitors” (Bioorg Med Chem Lett, 2012)
pKi: −log10 of the molar value. Activity calls are given as the source filed them.

Tests used:
[1] = biological target: T1, Tyrosine-protein phosphatase non-receptor type 1 (Homo sapiens, UniProt P18031); assay: Inhibition of human recombinant PTP1B expressed in Escherichia coli using para-nitrophenyl phosphate as substrate preincubated for 30 mins followed by substrate addition measured by […] analysis
T1 sequence (P18031 whole entry): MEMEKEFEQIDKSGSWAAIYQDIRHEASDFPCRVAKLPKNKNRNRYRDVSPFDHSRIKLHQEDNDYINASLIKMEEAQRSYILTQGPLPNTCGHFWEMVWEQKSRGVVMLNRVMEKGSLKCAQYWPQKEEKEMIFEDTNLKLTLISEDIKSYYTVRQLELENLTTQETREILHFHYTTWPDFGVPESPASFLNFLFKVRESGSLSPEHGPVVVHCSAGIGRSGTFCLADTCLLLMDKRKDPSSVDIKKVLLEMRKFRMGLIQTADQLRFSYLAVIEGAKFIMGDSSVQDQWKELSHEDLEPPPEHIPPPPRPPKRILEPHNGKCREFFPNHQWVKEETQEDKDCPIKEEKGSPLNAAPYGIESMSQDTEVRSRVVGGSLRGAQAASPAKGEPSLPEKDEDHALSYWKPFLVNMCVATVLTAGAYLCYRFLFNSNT

[2] = Apparent permeability by PAMPA assay; type: ADME
Liver = assay: Metabolic stability of the compound in mouse liver microsomes assessed as metabolic rate at 1 uM after 30 mins by LC-MS-MS analysis; type: ADME, Microsome; details: 0.5 h
How it was run: (§1)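 Mouse and rat liver microsomes, metabolic rate read at 30 min. Stable was defined as metabolic rate <0.1 nmol/min/mg or 80% remaining at 30 min.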

Liver microsomes = assay: Metabolic stability of the compound in rat liver microsomes assessed as metabolic rate at 1 uM after 30 mins by LC-MS-MS analysis; type: ADME, Microsome; details: 0.5 h; how it was run: as §1
[3] = Cmax in C57BL/6J mouse at 3 mg/kg, iv; type: ADME, organism-based; parameters: dose 3 mg/kg, route intravenous; details: in vivo
[4] = Cmax in C57BL/6J mouse at 30 mg/kg, po; type: ADME, organism-based; parameters: dose 30 mg/kg, route oral; details: in vivo
[5] = Tmax in C57BL/6J mouse at 3 mg/kg, iv; type: ADME, organism-based; parameters: dose 3 mg/kg, route intravenous; details: in vivo
[6] = Tmax in C57BL/6J mouse at 30 mg/kg, po; type: ADME, organism-based; parameters: dose 30 mg/kg, route oral; details: in vivo
[7] = AUC (0 to t) in C57BL/6J mouse at 3 mg/kg, iv; type: ADME, organism-based; parameters: dose 3 mg/kg, route intravenous; details: plasma
[8] = AUC (0 to t) in C57BL/6J mouse at 30 mg/kg, po; type: ADME, organism-based; parameters: dose 30 mg/kg, route oral; details: plasma
[9] = Volume of distribution at steady state in C57BL/6J mouse at 3 mg/kg, iv; type: ADME, organism-based; parameters: dose 3 mg/kg, route intravenous; details: in vivo, read-out: Vdss
[10] = Clearance in C57BL/6J mouse at 3 mg/kg, iv; type: ADME, organism-based; parameters: dose 3 mg/kg, route intravenous; details: in vivo
[11] = Elimination half life in C57BL/6J mouse at 3 mg/kg, iv; type: ADME, organism-based; parameters: dose 3 mg/kg, route intravenous; details: in vivo, read-out: beta t1/2 (converted)
[12] = Oral bioavailability in C57BL/6J mouse at 30 mg/kg; type: ADME, organism-based; details: in vivo
[13] = biological target: T2, Tyrosine-protein phosphatase non-receptor type 2 (Homo sapiens) (UniProt P17706); assay: Inhibition of TCPTP using para-nitrophenyl phosphate as substrate at 100 uM preincubated for 30 mins followed by substrate addition measured by […] analysis
T2 sequence (whole entry): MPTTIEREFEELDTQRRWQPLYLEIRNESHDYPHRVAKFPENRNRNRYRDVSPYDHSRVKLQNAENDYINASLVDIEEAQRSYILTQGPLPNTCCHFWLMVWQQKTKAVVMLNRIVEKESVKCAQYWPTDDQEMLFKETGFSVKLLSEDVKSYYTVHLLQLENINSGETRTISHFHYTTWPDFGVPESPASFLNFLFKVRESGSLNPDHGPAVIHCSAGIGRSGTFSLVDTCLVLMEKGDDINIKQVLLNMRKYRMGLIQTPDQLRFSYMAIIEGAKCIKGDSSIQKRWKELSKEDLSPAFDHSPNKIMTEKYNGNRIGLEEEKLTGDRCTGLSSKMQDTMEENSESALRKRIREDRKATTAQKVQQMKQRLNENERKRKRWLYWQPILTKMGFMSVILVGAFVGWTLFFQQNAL
How it was run: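 TCPTP counter-screen in the same pNPP assay format, tested at 100 µM. Read as percent inhibition.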

[14] = biological target: T3, Tyrosine-protein phosphatase non-receptor type 1 (Homo sapiens) (UniProt P18031); assay: Non-competitive inhibition of human recombinant PTP1B-mediated para-nitrophenyl phosphate hydrolysis preincubated for 30 mins measured by spectrophotometric analysis
T3 sequence (whole entry): T1 sequence (P18031 whole entry)

[15] = Apparent permeability across human Caco2 cells; type: ADME, cell-based; details: Caco-2

pKi [1] | Papp [2] | Drug metabolism (Liver) | Drug metabolism (Liver microsomes) | Structure (SMILES) | further results
4.79 |  |  |  | O=C(O)c1cc(-c2ccc(CC(C(=O)c3ccccc3)c3ccccc3)cc2)n[nH]1 (stereo not drawn) | 
4.40 |  |  |  | O=C(O)c1onc(-c2ccc(CC(C(=O)c3ccccc3)c3ccccc3)cc2)c1C(=O)O (stereo not drawn) | 
5.82 | 8 ×10⁻⁶ cm/s | 0.01 nmol/min/mg | 0.02 nmol/min/mg | O=C(O)c1cc(-c2ccc(CC(C(=O)c3ccc(F)cc3)c3ccc(F)cc3)cc2)no1 (stereo not drawn) | 
5.96 | 103 ×10⁻⁶ cm/s | 0.06 nmol/min/mg | 0.02 nmol/min/mg | O=C(O)c1cc(-c2ccc(CC(C(=O)c3ccccc3)c3ccccc3)cc2)no1 (stereo not drawn) | inhibition [13]: < 10%
5.54 |  |  |  | O=C(O)c1ccc(-c2ccc(CC(C(=O)c3ccccc3)c3ccccc3)cc2)[nH]1 (stereo not drawn) | 
5.11 |  |  |  | Cn1nc(-c2ccc(CC(C(=O)c3ccccc3)c3ccccc3)cc2)cc1C(=O)O (stereo not drawn) | 
5.92 | 85 ×10⁻⁶ cm/s | 0.05 nmol/min/mg | 0.02 nmol/min/mg | O=C(O)c1csc(-c2ccc(CC(C(=O)c3ccccc3)c3ccccc3)cc2)n1 (stereo not drawn) | 
5.40 | 45 ×10⁻⁶ cm/s | 0.04 nmol/min/mg | 0.03 nmol/min/mg | O=C(O)c1cc(-c2ccc(CC(c3ccccc3)c3nc(-c4ccccc4)no3)cc2)no1 (stereo not drawn) | Cmax [3]: 1500 nM; Cmax [4]: 7200 nM; Tmax [5]: 4.8 min; Tmax [6]: 1 h; AUC(0-t) [7]: 1.8 µM·h; AUC(0-t) [8]: 13 µM·h; Vd [9]: 4.8 L/kg; clearance [10]: 63 mL/min/kg; half-life [11]: 1 h; bioavailability [12]: 70%; inhibition [13]: < 10%
5.11 |  |  |  | O=C(O)c1coc(-c2ccc(CC(C(=O)c3ccccc3)c3ccccc3)cc2)n1 (stereo not drawn) | 

The next lines start with the molecule.

Structure (SMILES) | pKi [1] | Papp [2] | Drug metabolism (Liver) | Drug metabolism (Liver microsomes) | further results
COc1ccc(C(Cc2ccc(-c3cc(C(=O)O)on3)cc2)c2nc(-c3ccc(Cl)cc3)no2)cc1 (stereo not drawn) | 6.52 | 48 ×10⁻⁶ cm/s | 0 nmol/min/mg | 0.03 nmol/min/mg | Cmax [3]: 1870 nM; Cmax [4]: 1340 nM; Tmax [5]: 4.98 min; Tmax [6]: 1 h; AUC(0-t) [7]: 0.98 µM·h; AUC(0-t) [8]: 3.6 µM·h; Vd [9]: 4 L/kg; clearance [10]: 99 mL/min/kg; half-life [11]: 1.08 h; bioavailability [12]: 36%; inhibition [13]: < 10%; inhibition [14]: Active
O=C(O)c1cc(-c2ccc(CC(C(=O)c3ccc(F)c(F)c3)c3ccc(F)cc3)cc2)no1 (stereo not drawn) | 5.85 | 16 ×10⁻⁶ cm/s | 0 nmol/min/mg | 0.01 nmol/min/mg | 
O=C(O)c1cc(-c2ccc(CC(C(=O)c3ccc(Cl)cc3)c3ccc(F)c(F)c3)cc2)no1 (stereo not drawn) | 6.10 | 168 ×10⁻⁶ cm/s | 0 nmol/min/mg | 0 nmol/min/mg | Cmax [3]: 4500 nM; Cmax [4]: 1900 nM; Tmax [5]: 4.98 min; Tmax [6]: 1 h; AUC(0-t) [7]: 2.4 µM·h; AUC(0-t) [8]: 3 µM·h; Vd [9]: 4 L/kg; clearance [10]: 38 mL/min/kg; half-life [11]: 1.9 h; bioavailability [12]: 13%; inhibition [13]: < 10%
COC(=O)c1c(O)cccc1OC/C=C/c1ccc(F)c(-c2cc(C(=O)O)no2)c1 |  |  |  |  | Papp [15]: > 1 ×10⁻⁶ cm/s
COc1ccc(-c2noc(C(Cc3ccc(-c4cc(C(=O)O)on4)cc3)c3ccc(F)cc3)n2)cc1 (stereo not drawn) | 6.40 | 4 ×10⁻⁶ cm/s | 0 nmol/min/mg | 0.01 nmol/min/mg | inhibition [13]: < 10%
O=C(O)c1csc(-c2ccc(CC(C(=O)c3ccc(Cl)cc3)c3ccc(F)c(F)c3)cc2)n1 (stereo not drawn) | 6.22 |  |  |  | inhibition [13]: < 10%
O=C(O)C1CC(=O)N(c2ccc(CC(C(=O)c3ccccc3)c3ccccc3)cc2)C1 (stereo not drawn) | 5.11 |  |  |  | 
O=C(O)c1cc(-c2ccc(CC(C(=O)c3cc(F)cc(F)c3)c3ccc(F)cc3)cc2)no1 (stereo not drawn) | 5.62 |  |  |  | 
COc1ccc(C(Cc2ccc(-c3nc(C(=O)O)cs3)cc2)c2nc(-c3cccc(F)c3)no2)cc1 (stereo not drawn) | 6.30 | 6 ×10⁻⁶ cm/s | 0 nmol/min/mg | 0.04 nmol/min/mg | 
O=C(O)c1csc(-c2ccc(CC(C(=O)c3ccc(F)c(F)c3)c3ccc(F)cc3)cc2)n1 (stereo not drawn) | 5.74 |  |  |  | 
O=C(O)c1csc(-c2ccc(CC(c3ccc(F)cc3)c3nc(-c4cccc(F)c4)no3)cc2)n1 (stereo not drawn) | 6.30 | 10 ×10⁻⁶ cm/s | 0 nmol/min/mg | 0.01 nmol/min/mg | 
O=C(O)C1CCN(c2ccc(CC(C(=O)c3ccccc3)c3ccccc3)cc2)C1=O (stereo not drawn) | 5.29 |  |  |  | 
